Test results from ChEMBL document CHEMBL5058577, “EUbOPEN Chemogenomics Library 2 (Multiplex)” (2022).

System: Fibroblast
Test: Multiplex assay against human fibroblast
Format: toxicity, cell-based
Summary of the method: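 Tubulin, mitochondrial-mass and membrane-permeability phenotypes are per cents of healthy-nucleus cells. Cells were gated by CellPathfinder machine learning into Hoechst high-intensity objects or normal cells, normal cells into healthy, pyknosed or fragmented nuclei, and pyknosed cells into mitotic or apoptotic. Before that, live cells stained at seeding with Hoechst33342, BioTracker Green Microtubule Cytoskeleton Dye, MitoTracker Red and Annexin V Alexa Fluor 680 were imaged on a CQ1 microscope at 37°C and 5% CO2 after compound addition.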

[1] = 12 h, 1 µM, compound concentration 1 uM, replicate 1
[2] = 12 h, 1 µM, compound concentration 1 uM, replicate 2
[3] = 12 h, 10 µM, compound concentration 10 uM, replicate 1
[4] = 12 h, 10 µM, compound concentration 10 uM, replicate 2
[5] = 24 h, 1 µM, compound concentration 1 uM, replicate 1
[6] = 24 h, 1 µM, compound concentration 1 uM, replicate 2
[7] = 24 h, 10 µM, compound concentration 10 uM, replicate 1
[8] = 24 h, 10 µM, compound concentration 10 uM, replicate 2
[9] = 48 h, 1 µM, compound concentration 1 uM, replicate 1
[10] = 48 h, 1 µM, compound concentration 1 uM, replicate 2
[11] = 48 h, 10 µM, compound concentration 10 uM, replicate 1
[12] = 48 h, 10 µM, compound concentration 10 uM, replicate 2

S=C(NCCCc1c[nH]cn1)NCCCN(Cc1ccc(Cl)c(Cl)c1)c1ccc(Br)cn1
Population Apoptotic (%) [1]: 40% | Population Fragmented Nuclei (%) [1]: 13% | Population Healthy Nuclei (%) [1]: 71% | Population Hoechst High Intensity Objects (%) [1]: 5% | Population Membrane Permeable-Phenotype (%) [1]: 1% | Population Mitochondria Different-Phenotype (%) [1]: 5% | Population Mitotic Cells (%) [1]: 60% | Population Normal (%) [1]: 94% | Population Pyknosed Nuclei (%) [1]: 14% | Population Tubulin-Different-Phenotype (%) [1]: 26% | Total Cell Count [1]: 142 | Population Apoptotic (%) [2]: 31% | Population Fragmented Nuclei (%) [2]: 30% | Population Healthy Nuclei (%) [2]: 50% | Population Hoechst High Intensity Objects (%) [2]: 4% | Population Membrane Permeable-Phenotype (%) [2]: 5% | Population Mitochondria Different-Phenotype (%) [2]: 6% | Population Mitotic Cells (%) [2]: 68% | Population Normal (%) [2]: 95% | Population Pyknosed Nuclei (%) [2]: 18% | Population Tubulin-Different-Phenotype (%) [2]: 37% | Total Cell Count [2]: 181 | Population Apoptotic (%) [3]: 47% | Population Fragmented Nuclei (%) [3]: 27% | Population Healthy Nuclei (%) [3]: 56% | Population Hoechst High Intensity Objects (%) [3]: 3% | Population Membrane Permeable-Phenotype (%) [3]: 0% | Population Mitochondria Different-Phenotype (%) [3]: 15% | Population Mitotic Cells (%) [3]: 52% | Population Normal (%) [3]: 96% | Population Pyknosed Nuclei (%) [3]: 16% | Population Tubulin-Different-Phenotype (%) [3]: 89% | Total Cell Count [3]: 220 | Population Apoptotic (%) [4]: 52% | Population Fragmented Nuclei (%) [4]: 34% | Population Healthy Nuclei (%) [4]: 53% | Population Hoechst High Intensity Objects (%) [4]: 5% | Population Mitochondria Different-Phenotype (%) [4]: 10% | Population Mitotic Cells (%) [4]: 47% | Population Normal (%) [4]: 94% | Population Pyknosed Nuclei (%) [4]: 12% | Total Cell Count [4]: 279 | Population Apoptotic (%) [5]: 69% | Population Fragmented Nuclei (%) [5]: 15% | Population Healthy Nuclei (%) [5]: 74% | Population Hoechst High Intensity Objects (%) [5]: 4% | Population Membrane Permeable-Phenotype (%) [5]: 2% | Population Mitochondria Different-Phenotype (%) [5]: 2% | Population Mitotic Cells (%) [5]: 30% | Population Normal (%) [5]: 95% | Population Pyknosed Nuclei (%) [5]: 9% | Population Tubulin-Different-Phenotype (%) [5]: 28% | Total Cell Count [5]: 137 | Population Apoptotic (%) [6]: 23% | Population Fragmented Nuclei (%) [6]: 30% | Population Healthy Nuclei (%) [6]: 57% | Population Hoechst High Intensity Objects (%) [6]: 1% | Population Mitochondria Different-Phenotype (%) [6]: 6% | Population Mitotic Cells (%) [6]: 76% | Population Normal (%) [6]: 98% | Population Pyknosed Nuclei (%) [6]: 11% | Population Tubulin-Different-Phenotype (%) [6]: 42% | Total Cell Count [6]: 183 | Population Apoptotic (%) [7]: 66% | Population Fragmented Nuclei (%) [7]: 22% | Population Healthy Nuclei (%) [7]: 61% | Population Hoechst High Intensity Objects (%) [7]: 1% | Population Membrane Permeable-Phenotype (%) [7]: 0% | Population Mitochondria Different-Phenotype (%) [7]: 19% | Population Mitotic Cells (%) [7]: 33% | Population Normal (%) [7]: 98% | Population Pyknosed Nuclei (%) [7]: 15% | Population Tubulin-Different-Phenotype (%) [7]: 93% | Total Cell Count [7]: 214 | Population Apoptotic (%) [8]: 61% | Population Fragmented Nuclei (%) [8]: 27% | Population Healthy Nuclei (%) [8]: 59% | Population Hoechst High Intensity Objects (%) [8]: 4% | Population Membrane Permeable-Phenotype (%) [8]: 2% | Population Mitochondria Different-Phenotype (%) [8]: 7% | Population Mitotic Cells (%) [8]: 38% | Population Normal (%) [8]: 95% | Population Pyknosed Nuclei (%) [8]: 13% | Population Tubulin-Different-Phenotype (%) [8]: 95% | Total Cell Count [8]: 248 | Population Apoptotic (%) [9]: 75% | Population Fragmented Nuclei (%) [9]: 27% | Population Healthy Nuclei (%) [9]: 67% | Population Hoechst High Intensity Objects (%) [9]: 3% | Population Membrane Permeable-Phenotype (%) [9]: 0% | Population Mitochondria Different-Phenotype (%) [9]: 0% | Population Mitotic Cells (%) [9]: 25% | Population Normal (%) [9]: 96% | Population Pyknosed Nuclei (%) [9]: 5% | Population Tubulin-Different-Phenotype (%) [9]: 24% | Total Cell Count [9]: 156 | Population Apoptotic (%) [10]: 35% | Population Fragmented Nuclei (%) [10]: 30% | Population Healthy Nuclei (%) [10]: 59% | Population Hoechst High Intensity Objects (%) [10]: 4% | Population Membrane Permeable-Phenotype (%) [10]: 5% | Population Mitochondria Different-Phenotype (%) [10]: 3% | Population Mitotic Cells (%) [10]: 64% | Population Normal (%) [10]: 95% | Population Pyknosed Nuclei (%) [10]: 10% | Population Tubulin-Different-Phenotype (%) [10]: 36% | Total Cell Count [10]: 178 | Population Apoptotic (%) [11]: 62% | Population Fragmented Nuclei (%) [11]: 27% | Population Healthy Nuclei (%) [11]: 59% | Population Hoechst High Intensity Objects (%) [11]: 6% | Population Membrane Permeable-Phenotype (%) [11]: 0% | Population Mitochondria Different-Phenotype (%) [11]: 7% | Population Mitotic Cells (%) [11]: 37% | Population Normal (%) [11]: 93% | Population Pyknosed Nuclei (%) [11]: 12% | Population Tubulin-Different-Phenotype (%) [11]: 91% | Total Cell Count [11]: 230 | Population Apoptotic (%) [12]: 63% | Population Fragmented Nuclei (%) [12]: 31% | Population Healthy Nuclei (%) [12]: 60% | Population Hoechst High Intensity Objects (%) [12]: 5% | Population Mitochondria Different-Phenotype (%) [12]: 1% | Population Mitotic Cells (%) [12]: 36% | Population Normal (%) [12]: 94% | Population Pyknosed Nuclei (%) [12]: 7% | Population Tubulin-Different-Phenotype (%) [12]: 86% | Total Cell Count [12]: 293
